Published values pooled from the literature.
Compare with care: the assays were run in different laboratories.

Cc1c(C(=O)O)ccc2c3n(nc12)[C@@H]1[C@H](C3)N(CC2CC2)[C@@]2(C(=O)Nc3cc(Cl)ccc32)[C@H]1c1cccc(Cl)c1F has a GI50 of 0.00119 µM (UACC-812; cell growth or viability).
NNC(=O)c1ccncc1 gave an MIC of 117 µM (Mycolicibacterium smegmatis; microbial growth, broth dilution; ATCC700084).
With COC1=CC(=O)c2ccccc2C1=O the MIC was 12.5 µg/mL (Candida tropicalis; microbial growth, broth dilution; ATCC13803; 24 h).
COc1cc(Cc2cnc(N)nc2N)cc(OC)c1OC gave an IC50 of 11.8 µg/mL (Toxoplasma gondii; parasite growth, fluorescence; HS27; 96 h, intracellular).
With Cc1cc(/C=C/C#N)cc(C)c1Nc1ccnc(Nc2ccc(C#N)cc2)n1 the IC50 was 19.1 µM (SUNE1; cell growth or viability, MTT; 48 h).
COc1cccc(/C=N/N2C(=O)c3ccccc3NC2c2cccc(OC)c2O)c1O (stereo not shown) has an MIC of greater than 256 µg/mL (Mycolicibacterium smegmatis; microbial growth, broth dilution; ATCC700084; 72 h).
CC(=O)N1N=C(c2ccc(NS(=O)(=O)c3ccc4oc(=O)ccc4c3)cc2)CC1c1ccc(Br)cc1 (stereo not shown) has an IC50 of less than 3.91 µg/mL (Toxoplasma gondii; parasite growth, fluorescence; HS27; 96 h, intracellular).
With C=CC(=O)NC1CCN(c2ncc3ncnc(Nc4ccc(Oc5ccc6c(c5)ncn6C)c(C)c4)c3n2)CC1 the EC50 was 0.0396 µM (Panc1005; cell growth or viability).
C[C@@H]1[C@H](O)[C@@H](C)/C=C/C=C/C=C/C=C/C=C/C=C/C=C/[C@H](O[C@@H]2O[C@H](C)[C@@H](O)[C@H](N)[C@@H]2O)C[C@@H]2O[C@](O)(C[C@@H](O)C[C@@H](O)[C@H](O)CC[C@@H](O)C[C@@H](O)CC(=O)O[C@H]1C)C[C@H](O)[C@H]2C(=O)O has an MIC of 4 µg/mL (Candida tropicalis; microbial growth, broth dilution; ATCC13803; 24 h).
COc1cc2nc(N3CCN(C(=O)C4COc5ccccc5O4)CC3)nc(N)c2cc1OC (stereo not shown) has an IC50 of 8.89 µM (SUNE1; cell growth or viability, MTT; 48 h).
